From ChEMBL document CHEMBL1150387, “Development and experimental validation of a docking strategy for the generation of kinase-targeted libraries” (J Med Chem, 2008)

What was measured:
[1] = molecular target: Tyrosine-protein kinase ABL1 (Homo sapiens) (UniProt P00519); assay: Inhibition of Abl at 10 uM by HTRF assay relative to control
Method in brief: (§1)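 HTRF kinase assay, one panel of kinases. Inhibitor stock 50 µM in 100% DMSO; tested at 10 µM. ATP and substrate at final levels near Km. Final buffer: 50 mM Hepes/NaOH pH 7.4, 40 µM Na3VO4, 0.005% Tween-20, 1 mM DTT, MnCl2 or MgCl2 at kinase-dependent levels. Started by adding ATP/substrate. Reaction run at room temperature, time varied by kinase. Detection mix in 50 mM Hepes pH 7.4, 0.1% BSA, 150 mM KF, incubated ≥1 h at room temperature. Activity expressed as % of uninhibited control; n=2.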

[2] = molecular target: Calcium/calmodulin-dependent protein kinase type II subunit alpha (Homo sapiens) (UniProt Q9UQM7); assay: Inhibition of CaMK2alpha at 10 uM by HTRF assay relative to control; method in brief: as §1
Sequence of Calcium/calmodulin-dependent protein kinase type II subunit alpha (Homo sapiens) (Q9UQM7 whole entry): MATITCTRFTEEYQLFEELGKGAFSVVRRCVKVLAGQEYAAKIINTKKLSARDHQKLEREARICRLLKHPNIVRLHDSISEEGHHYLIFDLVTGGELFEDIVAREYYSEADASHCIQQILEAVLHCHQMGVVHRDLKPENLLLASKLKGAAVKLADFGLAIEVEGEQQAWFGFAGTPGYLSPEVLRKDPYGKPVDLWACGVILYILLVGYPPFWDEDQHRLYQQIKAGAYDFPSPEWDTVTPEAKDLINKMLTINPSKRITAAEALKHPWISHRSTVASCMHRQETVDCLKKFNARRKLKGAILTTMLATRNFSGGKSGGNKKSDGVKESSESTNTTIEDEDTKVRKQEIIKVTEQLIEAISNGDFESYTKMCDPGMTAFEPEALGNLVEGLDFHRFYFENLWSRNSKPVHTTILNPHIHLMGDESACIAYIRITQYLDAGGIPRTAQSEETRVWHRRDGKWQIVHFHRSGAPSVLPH

[3] = molecular target: Vascular endothelial growth factor receptor 2 (Homo sapiens) (UniProt P35968); assay: Inhibition of KDR at 10 uM by HTRF assay relative to control; method in brief: as §1
Sequence of Vascular endothelial growth factor receptor 2 (Homo sapiens) (P35968 whole entry): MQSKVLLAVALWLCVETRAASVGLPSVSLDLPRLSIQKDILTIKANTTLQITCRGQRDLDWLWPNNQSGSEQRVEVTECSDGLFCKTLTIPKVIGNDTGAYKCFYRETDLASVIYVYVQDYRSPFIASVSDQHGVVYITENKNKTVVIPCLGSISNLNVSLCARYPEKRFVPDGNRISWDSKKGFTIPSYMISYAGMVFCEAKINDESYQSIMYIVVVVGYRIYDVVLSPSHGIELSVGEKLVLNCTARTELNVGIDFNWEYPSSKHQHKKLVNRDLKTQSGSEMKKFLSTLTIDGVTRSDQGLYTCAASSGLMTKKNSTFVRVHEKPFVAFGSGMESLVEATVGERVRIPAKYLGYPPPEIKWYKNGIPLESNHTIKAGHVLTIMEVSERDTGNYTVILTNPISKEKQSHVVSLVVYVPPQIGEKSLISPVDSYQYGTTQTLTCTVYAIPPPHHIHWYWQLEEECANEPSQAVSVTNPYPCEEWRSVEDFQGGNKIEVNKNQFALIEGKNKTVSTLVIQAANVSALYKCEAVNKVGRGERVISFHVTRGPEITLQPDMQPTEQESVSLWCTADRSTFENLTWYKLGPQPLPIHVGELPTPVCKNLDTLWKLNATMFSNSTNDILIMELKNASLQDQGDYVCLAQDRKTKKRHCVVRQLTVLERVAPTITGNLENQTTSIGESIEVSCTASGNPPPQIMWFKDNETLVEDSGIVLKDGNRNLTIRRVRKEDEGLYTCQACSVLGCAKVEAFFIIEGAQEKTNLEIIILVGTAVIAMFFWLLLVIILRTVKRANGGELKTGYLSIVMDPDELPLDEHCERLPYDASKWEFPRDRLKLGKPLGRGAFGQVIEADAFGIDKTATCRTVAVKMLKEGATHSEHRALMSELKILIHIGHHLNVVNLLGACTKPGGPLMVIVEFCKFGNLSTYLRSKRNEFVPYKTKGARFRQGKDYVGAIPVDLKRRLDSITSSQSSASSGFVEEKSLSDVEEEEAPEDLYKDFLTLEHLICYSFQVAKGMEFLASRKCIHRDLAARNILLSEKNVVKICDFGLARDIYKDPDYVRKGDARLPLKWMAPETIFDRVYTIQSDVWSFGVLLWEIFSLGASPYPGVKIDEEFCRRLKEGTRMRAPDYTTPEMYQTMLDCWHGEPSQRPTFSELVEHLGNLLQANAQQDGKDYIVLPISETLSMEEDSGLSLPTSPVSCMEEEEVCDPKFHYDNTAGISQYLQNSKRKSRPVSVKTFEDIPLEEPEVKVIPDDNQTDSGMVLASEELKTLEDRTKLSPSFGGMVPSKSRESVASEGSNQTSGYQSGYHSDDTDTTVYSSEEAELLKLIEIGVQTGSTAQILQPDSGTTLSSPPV

[4] = molecular target: Protein kinase C gamma type (Homo sapiens) (UniProt P05129); assay: Inhibition of PKCgamma at 10 uM by HTRF assay relative to control; method in brief: as §1
[5] = Inhibition of AMPKalpha at 10 uM by HTRF assay relative to control; method in brief: as §1
[6] = molecular target: Serine/threonine-protein kinase Chk2 (Homo sapiens) (UniProt O96017); assay: Inhibition of CHK2 at 10 uM by HTRF assay relative to control; method in brief: as §1
Sequence of Serine/threonine-protein kinase Chk2 (Homo sapiens) (O96017 whole entry): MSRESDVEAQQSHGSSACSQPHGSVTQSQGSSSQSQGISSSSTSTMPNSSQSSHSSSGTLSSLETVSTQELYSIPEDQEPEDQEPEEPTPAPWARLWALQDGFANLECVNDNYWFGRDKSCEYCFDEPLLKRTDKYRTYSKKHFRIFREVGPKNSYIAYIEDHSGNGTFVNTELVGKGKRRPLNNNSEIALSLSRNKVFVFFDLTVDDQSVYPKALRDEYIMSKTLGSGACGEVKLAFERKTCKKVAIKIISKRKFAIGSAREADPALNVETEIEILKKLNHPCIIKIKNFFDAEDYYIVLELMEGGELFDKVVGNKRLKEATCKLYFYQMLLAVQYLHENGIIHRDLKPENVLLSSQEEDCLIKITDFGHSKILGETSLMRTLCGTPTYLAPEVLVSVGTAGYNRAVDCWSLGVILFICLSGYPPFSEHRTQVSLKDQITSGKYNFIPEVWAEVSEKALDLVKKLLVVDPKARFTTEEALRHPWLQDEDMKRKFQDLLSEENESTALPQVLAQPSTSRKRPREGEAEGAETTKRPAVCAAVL

[7] = molecular target: T1, Ephrin type-B receptor 4 (Homo sapiens) (UniProt P54760); assay: Inhibition of EphB4 at 10 uM by HTRF assay relative to control; method in brief: as §1
T1 sequence (whole entry): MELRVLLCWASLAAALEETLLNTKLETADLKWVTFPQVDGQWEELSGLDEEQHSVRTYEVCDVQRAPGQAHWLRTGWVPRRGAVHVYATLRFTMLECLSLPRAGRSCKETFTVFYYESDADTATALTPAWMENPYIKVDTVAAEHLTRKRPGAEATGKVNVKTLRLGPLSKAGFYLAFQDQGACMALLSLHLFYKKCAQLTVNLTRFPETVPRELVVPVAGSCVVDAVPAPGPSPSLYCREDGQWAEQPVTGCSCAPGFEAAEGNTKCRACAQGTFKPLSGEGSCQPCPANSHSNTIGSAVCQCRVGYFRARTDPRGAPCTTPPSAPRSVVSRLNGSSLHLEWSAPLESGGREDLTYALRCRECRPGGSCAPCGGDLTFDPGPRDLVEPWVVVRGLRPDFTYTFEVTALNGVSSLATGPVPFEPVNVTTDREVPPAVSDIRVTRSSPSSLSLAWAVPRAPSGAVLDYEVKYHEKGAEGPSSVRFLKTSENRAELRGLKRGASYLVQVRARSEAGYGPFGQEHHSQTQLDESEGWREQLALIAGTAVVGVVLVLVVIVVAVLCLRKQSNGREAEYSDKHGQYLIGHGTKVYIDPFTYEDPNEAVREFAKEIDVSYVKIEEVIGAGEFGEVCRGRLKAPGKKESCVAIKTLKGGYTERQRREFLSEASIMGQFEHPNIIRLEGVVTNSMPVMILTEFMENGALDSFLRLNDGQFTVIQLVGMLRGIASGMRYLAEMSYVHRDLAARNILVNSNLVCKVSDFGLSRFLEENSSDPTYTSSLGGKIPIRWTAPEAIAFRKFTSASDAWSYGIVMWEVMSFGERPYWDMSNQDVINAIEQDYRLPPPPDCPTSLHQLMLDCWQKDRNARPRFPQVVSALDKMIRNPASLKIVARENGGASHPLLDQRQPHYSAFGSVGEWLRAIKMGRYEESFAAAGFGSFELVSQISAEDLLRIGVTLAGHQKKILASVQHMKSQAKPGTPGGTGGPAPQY

[8] = molecular target: Insulin-like growth factor 1 receptor (Homo sapiens) (UniProt P08069); assay: Inhibition of IGF1R at 10 uM by HTRF assay relative to control; method in brief: as §1
[9] = molecular target: T2, Inhibitor of nuclear factor kappa-B kinase subunit beta (Homo sapiens) (UniProt O14920); assay: Inhibition of IKK-beta at 10 uM by HTRF assay relative to control; method in brief: as §1
T2 sequence (whole entry): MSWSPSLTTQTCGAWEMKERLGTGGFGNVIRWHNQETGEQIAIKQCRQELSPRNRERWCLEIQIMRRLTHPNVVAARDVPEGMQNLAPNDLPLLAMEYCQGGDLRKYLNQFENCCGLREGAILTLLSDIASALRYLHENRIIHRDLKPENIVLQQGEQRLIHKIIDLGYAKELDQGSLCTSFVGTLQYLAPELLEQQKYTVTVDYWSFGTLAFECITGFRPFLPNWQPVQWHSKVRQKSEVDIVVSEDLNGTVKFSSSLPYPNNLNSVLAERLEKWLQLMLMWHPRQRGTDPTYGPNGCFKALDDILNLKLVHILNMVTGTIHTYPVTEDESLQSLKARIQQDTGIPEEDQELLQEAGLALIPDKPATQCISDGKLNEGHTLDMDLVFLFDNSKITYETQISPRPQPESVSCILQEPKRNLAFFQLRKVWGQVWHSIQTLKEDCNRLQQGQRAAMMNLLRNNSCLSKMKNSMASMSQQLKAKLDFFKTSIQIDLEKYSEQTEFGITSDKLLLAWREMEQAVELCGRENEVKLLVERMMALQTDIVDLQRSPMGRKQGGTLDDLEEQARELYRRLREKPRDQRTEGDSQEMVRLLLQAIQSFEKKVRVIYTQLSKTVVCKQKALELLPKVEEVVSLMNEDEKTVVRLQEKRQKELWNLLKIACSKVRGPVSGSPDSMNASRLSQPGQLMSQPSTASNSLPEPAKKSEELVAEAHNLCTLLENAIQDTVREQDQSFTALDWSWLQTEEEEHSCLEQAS

[10] = molecular target: Tyrosine-protein kinase Fes/Fps (Homo sapiens) (UniProt P07332); assay: Inhibition of FES at 10 uM by HTRF assay relative to control; method in brief: as §1
[11] = molecular target: Vascular endothelial growth factor receptor 1 (Homo sapiens) (UniProt P17948); assay: Inhibition of FLT1 at 10 uM by HTRF assay relative to control; method in brief: as §1
Sequence of Vascular endothelial growth factor receptor 1 (Homo sapiens) (P17948 whole entry): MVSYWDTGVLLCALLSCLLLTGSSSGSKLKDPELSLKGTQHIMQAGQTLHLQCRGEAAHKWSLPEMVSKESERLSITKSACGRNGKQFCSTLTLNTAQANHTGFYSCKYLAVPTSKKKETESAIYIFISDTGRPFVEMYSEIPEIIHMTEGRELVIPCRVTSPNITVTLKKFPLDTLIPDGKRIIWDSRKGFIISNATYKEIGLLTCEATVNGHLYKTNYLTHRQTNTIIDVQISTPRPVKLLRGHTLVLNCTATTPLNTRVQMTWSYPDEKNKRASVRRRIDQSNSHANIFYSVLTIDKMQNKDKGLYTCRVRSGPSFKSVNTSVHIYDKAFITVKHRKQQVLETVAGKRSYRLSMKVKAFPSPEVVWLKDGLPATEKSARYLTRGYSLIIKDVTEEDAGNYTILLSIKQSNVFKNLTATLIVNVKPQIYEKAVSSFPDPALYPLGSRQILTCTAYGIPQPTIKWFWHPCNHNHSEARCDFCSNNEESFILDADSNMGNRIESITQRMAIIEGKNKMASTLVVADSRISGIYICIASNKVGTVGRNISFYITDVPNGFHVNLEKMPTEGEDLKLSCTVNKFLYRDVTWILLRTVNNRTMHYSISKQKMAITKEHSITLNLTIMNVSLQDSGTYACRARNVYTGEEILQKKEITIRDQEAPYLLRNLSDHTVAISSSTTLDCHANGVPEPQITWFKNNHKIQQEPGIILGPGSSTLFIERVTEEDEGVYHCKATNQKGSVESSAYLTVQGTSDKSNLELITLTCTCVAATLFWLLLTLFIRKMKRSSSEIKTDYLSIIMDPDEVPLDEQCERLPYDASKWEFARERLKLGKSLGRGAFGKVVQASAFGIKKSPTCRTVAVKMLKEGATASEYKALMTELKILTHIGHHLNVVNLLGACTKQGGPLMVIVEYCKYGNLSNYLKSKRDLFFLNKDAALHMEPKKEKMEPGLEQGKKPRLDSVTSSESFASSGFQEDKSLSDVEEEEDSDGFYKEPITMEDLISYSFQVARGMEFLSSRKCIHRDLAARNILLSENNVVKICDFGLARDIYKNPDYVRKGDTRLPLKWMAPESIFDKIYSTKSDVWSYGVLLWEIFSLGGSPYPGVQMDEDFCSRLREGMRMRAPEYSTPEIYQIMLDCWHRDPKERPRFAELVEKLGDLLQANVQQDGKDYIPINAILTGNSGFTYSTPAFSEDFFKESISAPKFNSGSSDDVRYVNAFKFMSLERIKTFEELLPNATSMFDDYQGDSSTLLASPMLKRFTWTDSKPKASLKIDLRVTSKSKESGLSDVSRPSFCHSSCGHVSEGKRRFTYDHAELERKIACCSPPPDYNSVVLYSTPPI

[12] = molecular target: RAC-alpha serine/threonine-protein kinase (Homo sapiens) (UniProt P31749); assay: Inhibition of AKT1/PKBalpha at 10 uM by HTRF assay relative to control; method in brief: as §1
Sequence of RAC-alpha serine/threonine-protein kinase (Homo sapiens) (P31749 whole entry): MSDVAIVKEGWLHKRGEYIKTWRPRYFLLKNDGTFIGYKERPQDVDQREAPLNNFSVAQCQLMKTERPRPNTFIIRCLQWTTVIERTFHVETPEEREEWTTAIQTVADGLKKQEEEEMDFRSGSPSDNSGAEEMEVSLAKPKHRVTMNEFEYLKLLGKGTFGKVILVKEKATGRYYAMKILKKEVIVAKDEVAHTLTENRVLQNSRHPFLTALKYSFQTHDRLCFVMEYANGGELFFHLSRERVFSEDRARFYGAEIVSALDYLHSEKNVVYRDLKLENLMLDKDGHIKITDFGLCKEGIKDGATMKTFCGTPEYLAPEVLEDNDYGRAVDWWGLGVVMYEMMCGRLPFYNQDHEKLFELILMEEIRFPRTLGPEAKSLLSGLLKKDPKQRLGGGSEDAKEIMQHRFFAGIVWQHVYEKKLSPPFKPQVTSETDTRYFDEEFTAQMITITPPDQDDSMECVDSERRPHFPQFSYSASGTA

[13] = molecular target: Mitogen-activated protein kinase 14 (Homo sapiens) (UniProt Q16539); assay: Inhibition of p38alpha at 10 uM by HTRF assay relative to control; method in brief: as §1
Sequence of Mitogen-activated protein kinase 14 (Homo sapiens) (Q16539 whole entry): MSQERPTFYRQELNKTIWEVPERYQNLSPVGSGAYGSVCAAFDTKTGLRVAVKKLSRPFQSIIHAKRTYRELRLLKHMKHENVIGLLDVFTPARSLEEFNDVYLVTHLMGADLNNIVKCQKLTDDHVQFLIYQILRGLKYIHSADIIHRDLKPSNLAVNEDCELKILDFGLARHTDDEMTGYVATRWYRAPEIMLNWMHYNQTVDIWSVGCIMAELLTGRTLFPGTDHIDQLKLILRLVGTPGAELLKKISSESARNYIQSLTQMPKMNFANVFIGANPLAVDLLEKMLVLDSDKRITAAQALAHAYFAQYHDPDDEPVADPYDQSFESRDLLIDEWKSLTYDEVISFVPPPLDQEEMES

## O=C(NCc1ccncc1)c1cccc(Nc2cc(Nc3cccc(Br)c3)ncn2)c1
[1]
  inhibition: 31%
[2]
  inhibition: 0%
[3]
  inhibition: 22%
[4]
  inhibition: 0%
[5]
  inhibition: 11%
[6]
  inhibition: 0%
[7]
  inhibition: 0%
[8]
  inhibition: 5%
[9]
  inhibition: 4%
[10]
  inhibition: 17%
[11]
  inhibition: 32%
[12]
  inhibition: 0%
[13]
  inhibition: 37%

## Cc1ccc(CN2CCN(c3nccc(C(C#N)c4ccccn4)n3)CC2)cc1 (configuration not stated)
[1]
  inhibition: 5%
[2]
  inhibition: 0%
[3]
  inhibition: 0%
[4]
  inhibition: 4%
[5]
  inhibition: 7%
[6]
  inhibition: 0%
[7]
  inhibition: 0%
[8]
  inhibition: 0%
[9]
  inhibition: 7%
[10]
  inhibition: 3%
[11]
  inhibition: 0%
[12]
  inhibition: 0%
[13]
  inhibition: 2%

## Cc1cccc(CN2CCN(c3cc(N(C)c4cccc(C)c4)ncn3)CC2)c1
[1]
  inhibition: 2%
[2]
  inhibition: 0%
[3]
  inhibition: 3%
[4]
  inhibition: 2%
[5]
  inhibition: 4%
[6]
  inhibition: 2%
[7]
  inhibition: 0%
[8]
  inhibition: 0%
[9]
  inhibition: 1%
[10]
  inhibition: 4%
[11]
  inhibition: 0%
[12]
  inhibition: 5%
[13]
  inhibition: 1%

## CN(C)CC(C)(C)CNC(=O)[C@@H]1CCCN1c1nccc(Nc2ccccc2)n1
[1]
  inhibition: 0%
[2]
  inhibition: 0%
[3]
  inhibition: 5%
[4]
  inhibition: 2%
[5]
  inhibition: 10%
[6]
  inhibition: 0%
[7]
  inhibition: 0%
[8]
  inhibition: 0%
[9]
  inhibition: 5%
[10]
  inhibition: 20%
[11]
  inhibition: 12%
[12]
  inhibition: 0%
[13]
  inhibition: 0%

## Cc1cccc(Nc2ncnc3c2CN(C(=O)c2ccc(N(C)C)c4ccccc24)CC3)c1
[1]
  inhibition: 7%
[2]
  inhibition: 0%
[3]
  inhibition: 6%
[4]
  inhibition: 2%
[5]
  inhibition: 19%
[6]
  inhibition: 2%
[7]
  inhibition: 0%
[8]
  inhibition: 3%
[9]
  inhibition: 4%
[10]
  inhibition: 3%
[11]
  inhibition: 1%
[12]
  inhibition: 0%
[13]
  inhibition: 1%

## Cc1cccc(N(C)c2cc(Nc3cccc(C(=O)N(C)CCc4ccccn4)c3)ncn2)c1
[1]
  inhibition: 49%
[2]
  inhibition: 0%
[3]
  inhibition: 31%
[4]
  inhibition: 6%
[5]
  inhibition: 0%
[6]
  inhibition: 0%
[7]
  inhibition: 0%
[8]
  inhibition: 0%
[9]
  inhibition: 8%
[10]
  inhibition: 15%
[11]
  inhibition: 3%
[12]
  inhibition: 2%
[13]
  inhibition: 5%

## Nc1nc(Nc2ccc(C(=O)NCCc3ccncc3)cc2)cc(N2CCOCC2)n1
[1]
  inhibition: 6%
[2]
  inhibition: 0%
[3]
  inhibition: 13%
[4]
  inhibition: 0%
[5]
  inhibition: 0%
[6]
  inhibition: 0%
[7]
  inhibition: 0%
[8]
  inhibition: 0%
[9]
  inhibition: 4%
[10]
  inhibition: 9%
[11]
  inhibition: 0%
[12]
  inhibition: 2%
[13]
  inhibition: 10%

## COc1ccc(NC(=O)Cc2ccc(Nc3cc(N(C)c4cccc(C)c4)ncn3)cc2)cn1
[1]
  inhibition: 13%
[2]
  inhibition: 0%
[3]
  inhibition: 8%
[4]
  inhibition: 5%
[5]
  inhibition: 2%
[6]
  inhibition: 1%
[7]
  inhibition: 0%
[8]
  inhibition: 6%
[9]
  inhibition: 0%
[10]
  inhibition: 0%
[11]
  inhibition: 20%
[12]
  inhibition: 0%
[13]
  inhibition: 2%

## O=C(c1nc(SCc2ccc(Cl)cc2)n2ccccc12)N1CCN(c2cc(Nc3cccc(Br)c3)ncn2)CC1
[1]
  inhibition: 10%
[2]
  inhibition: 0%
[3]
  inhibition: 0%
[4]
  inhibition: 4%
[5]
  inhibition: 5%
[6]
  inhibition: 6%
[7]
  inhibition: 0%
[8]
  inhibition: 0%
[9]
  inhibition: 1%
[10]
  inhibition: 0%
[11]
  inhibition: 0%
[12]
  inhibition: 0%
[13]
  inhibition: 6%
